Calls of active or inactive are those of the source. No cut-off for these calls is given here.
How the values were obtained:
HEK293 [1] = assay: Cytotoxicity against human HEK293 cells assessed as cell death at 50 to 50000 nM after 24 hrs by LDH assay; assay type: cell-based; conditions: hek293, 24 h, 50 µM
[2] = molecular target: BDNF/NT-3 growth factors receptor (Rattus norvegicus) (UniProt Q63604); assay: Agonist activity at TrkB in E17 rat primary cortical neurons assessed as TrkB phosphorylation at 817 at 500 nM after 15 mins by immunoblotting; assay type: functional, cell-based; conditions: Cerebral cortex neuron
Procedure, shortened: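 Rat cortical neurons from E17 embryos, 13 DIV, were treated with 500 nM compound for 15 min. Lysates were run on 10% SDS-PAGE and immunoblotted with p-TrkB Y817 antibody at 1:20,000–40,000.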

Mus musculus [3] = assay: Neuroprotective activity in C57BL/6J mouse assessed as inhibition of kainic acid-induced caspase 3 activation in hippocampus region at 5 mg/kg, po administered 2 to 8 hrs prior to kainic acid challenge measured after 4 hrs by immunoblotting; assay type: functional, organism-based; design: dose 5 mg/kg
Mus musculus [4] = assay: Antidepressant activity in TrkB F616A knock in mouse assessed as reduction of immobility time at 5 mg/kg, po administered for 21 days by forced swim test assay in presence of TrkB F616A inhibitor 1NMPP1; assay type: functional, organism-based; design: dose 5 mg/kg
Mus musculus [5] = assay: Induction of neurogenesis in C57BL/6J mouse hippocampus dentate gyrus assessed as progenitor cell proliferation at 5 mg/kg, po administered for 21 days by DAPI and BrdU staining based fluorescence microscopy; assay type: functional, organism-based; design: dose 5 mg/kg
Procedure, shortened: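 Adult male C57BL/6J mice were gavaged at 5 mg/kg for 21 days and then given BrdU at 50 mg/kg i.p. Mice were perfused with 4% paraformaldehyde 2 h later. Paraffin sections had citrate antigen retrieval and 2 N HCl treatment, then were stained with anti-BrdU-FITC at 4 °C for 16 h and with DAPI. BrdU-positive cells in the dentate gyrus were counted by fluorescence microscopy.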

Mus musculus [6] = assay: Neuroprotective activity in TrkB F616A knock in mouse assessed as inhibition of kainic acid-induced caspase 3 activation in brain homogenates at 5 mg/kg, po administered 4 hrs prior to kainic acid challenge measured after 4 days by immunoblotting in presence of TrkB F616A inhibitor 1NMPP1; assay type: functional, organism-based; design: dose 5 mg/kg
Procedure, shortened: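 TrkB F616A knock-in mice, 2–3 months old, were given 1NMPP1 at 25 µM in drinking water one day beforehand. They were then gavaged with compound at 5 mg/kg, followed 4 h later by kainic acid at 20 mg/kg. Brains were taken 4 days later, homogenized and ultracentrifuged. 40 µg of supernatant was immunoblotted.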

Mus musculus [7] = assay: Neuroprotective activity in po dosed C57BL/6J mouse assessed as TrkB phosphorylation in brain by titration assay; assay type: functional, organism-based
Mus musculus [8] = assay: Toxicity in C57BL/6J mouse assessed as pathological changes in liver at 5 mg/kg, po for 3 weeks; assay type: organism-based; design: dose 5 mg/kg, route oral; conditions: in vivo, 504 h
Procedure, shortened: (§1)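 Mice were dosed orally at 5 mg/kg for 3 weeks, with saline-treated controls. Major organs were examined for pathological changes, and a complete blood count was done.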

[9] = molecular target: BDNF/NT-3 growth factors receptor (Rattus norvegicus) (UniProt Q63604); assay: Agonist activity at TrkB in E16 rat embryonic cortical neurons assessed as inhibition of glutamate-induced caspase 3 activation at 10 nM after 30 mins followed by 16 hrs of 50 uM glutamate-challenge by ELISA; assay type: functional
Procedure, shortened: (§2)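 Cortical neurons from E16 rat embryos were pretreated with the indicated compound concentrations for 30 min. They were then challenged with 50 µM glutamate for 16 h. Active caspase-3 in the lysates was measured by ELISA.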

Mus musculus [10] = assay: Agonist activity at TrkB in C57BL/6J mouse brain assessed as TrkB 706 phosphorylation at 1 mg/kg, po at 1 hr by immunoblotting; assay type: functional, organism-based; design: dose 1 mg/kg
Procedure, shortened: (§3)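 C57BL/6J mice got a single oral dose of 1 mg/kg. Brains were collected at several time points, about 1 to 16 h after dosing. Lysates were immunoblotted for TrkB phosphorylation and for downstream Akt and MAPK phosphorylation.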

Mus musculus [11] = assay: Toxicity in C57BL/6J mouse assessed as pathological changes in lungs at 5 mg/kg, po for 3 weeks; assay type: organism-based; design: dose 5 mg/kg, route oral; conditions: in vivo, 504 h; procedure, shortened: as §1
Mus musculus [12] = assay: Toxicity in C57BL/6J mouse assessed as affect on complete blood count analysis at 5 mg/kg, po for 3 weeks; assay type: organism-based; design: dose 5 mg/kg, route oral; conditions: in vivo, 504 h; procedure, shortened: as §1
Mus musculus [13] = assay: Toxicity in C57BL/6J mouse assessed as pathological changes in heart at 5 mg/kg, po for 3 weeks; assay type: organism-based; design: dose 5 mg/kg, route oral; conditions: in vivo, 504 h; procedure, shortened: as §1
[14] = molecular target: BDNF/NT-3 growth factors receptor (Rattus norvegicus) (UniProt Q63604); assay: Agonist activity at TrkB in E16 rat embryonic cortical neurons assessed as inhibition of glutamate-induced caspase 3 activation at 50 to 500 nM after 30 mins followed by 16 hrs of 50 uM glutamate-challenge by ELISA; assay type: functional; procedure, shortened: as §2
Mus musculus [15] = assay: Antidepressant activity in C57BL/6J mouse assessed as decrease in immobility at 5 mg/kg, po administered for 21 days measured last 4 mins of total 6 mins observation time by forced swim test; assay type: functional, organism-based; design: dose 5 mg/kg
Procedure, shortened: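 Male C57BL/6J mice, 2–3 months old, were gavaged with saline or compound at 5 mg/kg for 21 days. Mice were acclimated to the test room for 2 days. There was no pre-swim. Each mouse swam for 6 min in a 16 cm cylinder of water 14 cm deep at 24 °C. Immobility was scored blind over the last 4 min; mean ± SEM, ANOVA.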

Mus musculus [16] = assay: Agonist activity at TrkB in C57BL/6J mouse brain assessed as TrkB 706 phosphorylation at 1 mg/kg, po at 1 to 2 hrs by immunoblotting; assay type: functional, organism-based; design: dose 1 mg/kg; procedure, shortened: as §3
HEK293 [17] = assay: Cytotoxicity against human HEK293 cells assessed as inhibition of cell proliferation at up to 50 uM by MTT assay; assay type: cell-based
Mus musculus [18] = assay: Toxicity in C57BL/6J mouse assessed as pathological changes in brain cortex at 5 mg/kg, po for 3 weeks; assay type: organism-based; design: dose 5 mg/kg, route oral; conditions: in vivo, 504 h; procedure, shortened: as §1
Mus musculus [19] = assay: Toxicity in C57BL/6J mouse assessed as pathological changes in intestine at 5 mg/kg, po for 3 weeks; assay type: organism-based; design: dose 5 mg/kg, route oral; conditions: in vivo, 504 h; procedure, shortened: as §1
Mus musculus [20] = assay: Toxicity in C57BL/6J mouse assessed as pathological changes in muscle at 5 mg/kg, po for 3 weeks; assay type: organism-based, Muscle tissue; design: dose 5 mg/kg, route oral; conditions: in vivo, 504 h; procedure, shortened: as §1
Mus musculus [21] = assay: Toxicity in C57BL/6J mouse assessed as pathological changes in spleen at 5 mg/kg, po for 3 weeks; assay type: organism-based; design: dose 5 mg/kg, route oral; conditions: in vivo, 504 h; procedure, shortened: as §1
Mus musculus [22] = assay: Neuroprotective activity in C57BL/6J mouse assessed as inhibition of kainic acid-induced caspase 3 activation in hippocampus region at 5 mg/kg, po administered 2 to 8 hrs prior to kainic acid challenge measured after 8 hrs by immunoblotting; assay type: functional, organism-based; design: dose 5 mg/kg
[23] = Cytotoxicity at E17 rat primary cortical neurons assessed as cell death at 5 uM by LDH assay; assay type: cell-based; conditions: cerebral cortex neuron
Mus musculus [24] = assay: Toxicity in C57BL/6J mouse assessed as pathological changes in hippocampus at 5 mg/kg, po for 3 weeks; assay type: organism-based; design: dose 5 mg/kg, route oral; conditions: in vivo, 504 h; procedure, shortened: as §1
Mus musculus [25] = assay: Toxicity in C57BL/6J mouse assessed as pathological changes in kidney at 5 mg/kg, po for 3 weeks; assay type: organism-based; design: dose 5 mg/kg, route oral; conditions: in vivo, 504 h; procedure, shortened: as §1
Mus musculus [26] = assay: Toxicity in C57BL/6J mouse assessed as pathological changes in testis at 5 mg/kg, po for 3 weeks; assay type: organism-based; design: dose 5 mg/kg, route oral; conditions: in vivo, 504 h; procedure, shortened: as §1
Mus musculus [27] = assay: Agonist activity at TrkB in C57BL/6J mouse brain lysate assessed as TrkB phosphorylation at Y817 at 5 mg/kg, po administered for 21 days by immunoblotting; assay type: functional, organism-based; design: dose 5 mg/kg
Procedure, shortened: (§4)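 Adult male C57BL/6J mice, 8 per group, dosed orally by gavage once daily for 21 days; saline was the vehicle. Brain lysates were immunoblotted with anti-p-TrkA 794 and anti-p-TrkB 817.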

Mus musculus [28] = assay: Agonist activity at TrkA in C57BL/6J mouse brain lysate assessed as TrkA phosphorylation at Y794 at 5 mg/kg, po administered for 21 days by immunoblotting; assay type: functional, organism-based; design: dose 5 mg/kg; procedure, shortened: as §4
[29] = molecular target: BDNF/NT-3 growth factors receptor (Rattus norvegicus) (UniProt Q63604); assay: Agonist activity at TrkB in E17 rat primary rat cortical neurons assessed as AKT phosphorylation at Ser 473 at 10 nM after 15 mins by titration assay; assay type: functional
Procedure, shortened: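 Primary cortical neurons were incubated with graded concentrations, starting at 10 nM, for 15 min. Phospho-Akt Ser473 was measured by sandwich ELISA on 20 µg of lysate. Data come from 2 replicated experiment sets, given as mean ± SEM. Comparisons used one-way ANOVA against control and Student's t-test between compounds.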

Sequence of BDNF/NT-3 growth factors receptor (Rattus norvegicus) (Q63604 whole entry): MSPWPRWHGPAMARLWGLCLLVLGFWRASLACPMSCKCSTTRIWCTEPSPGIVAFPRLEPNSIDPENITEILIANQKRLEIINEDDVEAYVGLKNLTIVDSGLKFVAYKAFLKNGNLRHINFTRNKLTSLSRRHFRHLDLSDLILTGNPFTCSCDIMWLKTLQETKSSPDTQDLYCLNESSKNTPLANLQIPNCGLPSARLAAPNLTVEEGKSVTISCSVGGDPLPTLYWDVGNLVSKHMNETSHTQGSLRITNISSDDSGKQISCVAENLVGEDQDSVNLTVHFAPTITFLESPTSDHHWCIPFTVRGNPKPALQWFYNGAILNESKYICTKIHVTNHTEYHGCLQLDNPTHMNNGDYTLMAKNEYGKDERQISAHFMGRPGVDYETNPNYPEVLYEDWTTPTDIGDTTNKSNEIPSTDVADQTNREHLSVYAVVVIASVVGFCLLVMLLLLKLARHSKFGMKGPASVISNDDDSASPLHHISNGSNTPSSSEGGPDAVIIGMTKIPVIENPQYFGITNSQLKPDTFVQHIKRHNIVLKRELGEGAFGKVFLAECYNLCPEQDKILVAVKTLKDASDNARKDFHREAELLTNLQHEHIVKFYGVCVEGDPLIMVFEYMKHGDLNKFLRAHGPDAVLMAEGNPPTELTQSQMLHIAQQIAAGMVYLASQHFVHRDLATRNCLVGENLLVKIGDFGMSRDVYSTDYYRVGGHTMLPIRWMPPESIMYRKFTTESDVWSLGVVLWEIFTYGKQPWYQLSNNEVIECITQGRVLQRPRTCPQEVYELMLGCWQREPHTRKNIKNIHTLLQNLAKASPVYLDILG

Activity [2]: Active
inhibition [9]: Active
Activity [14]: Active
Activity [29]: Active
SMILES: O=c1cc(-c2ccccc2)oc2c(O)c(O)ccc12 [7,8-DIHYDROXYFLAVONE]
Activity (HEK293 [1]): Non-toxic
inhibition (Mus musculus [3]): Active
Activity (Mus musculus [4]): inactive
Activity (Mus musculus [5]): Active
inhibition (Mus musculus [6]): inactive
Activity (Mus musculus [7]): Dose-dependent effect
Activity (Mus musculus [8]): Non-toxic
Activity (Mus musculus [10]): Active
Activity (Mus musculus [11]): Non-toxic
Activity (Mus musculus [12]): Non-toxic
Activity (Mus musculus [13]): Non-toxic
Activity (Mus musculus [15]): Active
Activity (Mus musculus [16]): Active
Activity (HEK293 [17]): Non-toxic
Activity (Mus musculus [18]): Non-toxic
Activity (Mus musculus [19]): Non-toxic
Activity (Mus musculus [20]): Non-toxic
Activity (Mus musculus [21]): Non-toxic
inhibition (Mus musculus [22]): Active
Activity [23]: Non-toxic
Activity (Mus musculus [24]): Non-toxic
Activity (Mus musculus [25]): Non-toxic
Activity (Mus musculus [26]): Non-toxic
Activity (Mus musculus [27]): Active
Activity (Mus musculus [28]): inactive

From ChEMBL document CHEMBL1800034, “A synthetic 7,8-dihydroxyflavone derivative promotes neurogenesis and exhibits potent antidepressant effect” (J Med Chem, 2010)
